Experimental findings from ChEMBL document CHEMBL4196170, “Cytotoxic p-Terphenyls from the Endolichenic Fungus Floricola striata” (J Nat Prod, 2018) are described below.

Where a name gives a salt, the structure may show the parent alone. Activity calls are given as the source filed them. No cut-off for these calls is given here. Bounds are passed on as bounds.

For one test, the system named is A549. Description: Cytotoxicity against human A549 cells after 48 hrs by MTT assay. To be noted: A549, 48 h. The test is classed as functional, cell-based. Put shortly: (§1)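 Cells seeded at 5000−10 000 per well, preincubated 12 h at 37 °C, 5% CO2, then exposed to a range of concentrations for 48 h. MTT added, absorbance read at 570 nm after 4 h; percent growth inhibition used to derive IC50. Adriamycin as positive control.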

The test system of a further test is A2780. Description: Cytotoxicity against human A2780 cells after 48 hrs by MTT assay. Conditions: A2780, 48 h. The test is classed as functional, cell-based. Put shortly:
as §1
A general note: Tetrazolium assays rely on reduction of a dye to a coloured formazan, in cell work by metabolically active cells.

Test [1] deals with MCF7. Description: Cytotoxicity against human MCF7 cells after 48 hrs by MTT assay. The test is classed as functional, cell-based. To be noted: MCF7, 48 h. Put shortly:
as §1

For test [2], the species on record is Homo sapiens. The experiment in a line: Inhibition of P-gp in human MCF7/ADR cells assessed as increase in intracellular Rh123 accumulation by measuring increase in fluorescence intensity after 24 hrs by fluorescence microscopic analysis. The test is classed as cell-based. A digest of the protocol:
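Rh123 (5 μM)-exposed MCF-7/ADR cells, untreated or treated with modulator (10 μM) or verapamil (10 μg/mL), photographed by fluorescence microscopy after 24 h.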

For test [3], the species on record is Homo sapiens. The experiment in a line: Inhibition of P-gp in human MCF7/ADR cells assessed as increase in intracellular Rh123 accumulation after 1 hr by flow cytometry. The test is classed as cell-based. Put shortly:
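Exponentially growing MCF-7/ADR cells (3 × 10^5/mL) loaded with Rh123 (5 μM) with or without modulator (5, 10, 20 μM) or verapamil (10 μg/mL), 1 h at 37 °C. Rh123 accumulation (%) by flow cytometry, excitation 488 nm, emission through 530 nm filter; untreated cells as negative control. Mean ± SD of three independent experiments.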

Test [4] is filed under the species Homo sapiens. The experiment in a line: Inhibition of P-gp in human MCF7/ADR cells assessed as increase in intracellular accumulation of adriamycin after 1 hr by flow cytometry. The test is classed as cell-based. Put shortly:
(§2)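 4 × 10^5 MCF-7 or MCF-7/ADR cells incubated 1 h at 37 °C with 10.0 μM adriamycin alone or with modulator (5, 10, 20 μM) or verapamil (10 μg/mL); washed twice in ice-cold PBS. Adriamycin accumulation (%) by flow cytometry relative to untreated cells. Mean ± SD, three independent experiments.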
(Flow cytometry measures light scatter and fluorescence of single cells or particles in a stream.)

The species entered for test [5] is Homo sapiens. The experiment in a line: Inhibition of P-gp in human MCF7/ADR cells assessed as potentiation of adriamycin-induced cytotoxicity by measuring fold reduction in adriamycin IC50 at 10 uM after 48 hrs by MTT assay relative to adriamycin alone. The test is classed as cell-based. A digest of the protocol: (§3)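 MCF-7/ADR (ADM-selected, P-gp-overexpressing) and MCF-7 cells given graded adriamycin with or without modulator (5 or 10 μM) or verapamil 10 μg/mL for 48 h; MTT read at 570 nm. Reversal fold from adriamycin IC50 alone versus IC50 in combination.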

The test system of the next test is NCI/ADR-RES. Description: Cytotoxicity against human MCF7/ADR cells after 48 hrs by MTT assay. The test is classed as functional, cell-based. A digest of the protocol: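 MTT format as for parental lines: 48 h exposure to various concentrations in ADM-selected P-gp-overexpressing MCF-7/ADR cells, absorbance at 570 nm after 4 h MTT, IC50 from percent growth inhibition.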

The species entered for test [6] is Homo sapiens. Description: Inhibition of P-gp in human MCF7/ADR cells assessed as increase in intracellular accumulation of adriamycin by measuring increase in fluorescence intensity at 10 uM after 24 hrs by fluorescence microscopic analysis. The test is classed as cell-based. Put shortly: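 MCF-7/ADR cells imaged by fluorescence microscopy for adriamycin fluorescence after 24 h incubation with or without modulator (10 μM) or verapamil (10 μg/mL); untreated cells as negative control.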

Test [7] has as its system MCF7. The experiment in a line: Increase in adriamycin accumulation in human MCF7 cells at 20 uM after 1 hr by flow cytometry. The test is classed as functional, cell-based. A digest of the protocol:
as §2

For test [8], the species on record is Homo sapiens. Description: Inhibition of P-gp in human MCF7/ADR cells assessed as potentiation of adriamycin-induced cytotoxicity by measuring fold reduction in adriamycin IC50 at 5 uM after 48 hrs by MTT assay relative to adriamycin alone. The test is classed as cell-based. Put shortly:
as §3

Test [9] relates to MCF7. Description: Increase in adriamycin accumulation in human MCF7 cells at 10 ug/ml after 1 hr by flow cytometry. The test is classed as functional, cell-based. Put shortly: as §2
For test [10], the species on record is Homo sapiens. To be noted: 10 ug/ml.

As for `COc1ccc(-c2c(OC)cc(-c3ccccc3)c(OC)c2OC)cc1`, the IC50 in the test on A549, in the test on A2780 and with MCF7 [1] was greater than 40 µM in each case.
For the compound `COc1cccc2c1C(=O)c1c(O)c3c(c(O)c1C2=O)C[C@@](O)(C(=O)CO)C[C@@H]3O[C@H]1C[C@H](N)[C@H](O)[C@H](C)O1` [DOXORUBICIN HYDROCHLORIDE], the 50% inhibitory concentration (IC50) – broadly, the concentration that inhibits the measured activity by half – in the test on A549 worked out at 1.3 µM; with A2780, 0.5 µM.
As for `COc1ccc(-c2c(O)cc(-c3ccccc3)c(OC)c2OC)cc1`, the IC50 in the test with A549, in the test with A2780 and with MCF7 [1] was greater than 40 µM throughout.
Take `COc1cc(-c2ccc(O)cc2)c(O)c2oc3ccc(O)cc3c12`: the values for the IC50 in the test on A549, with A2780 and in the test with MCF7 [1] were greater than 40 µM, 21.4 µM and 17.9 µM, respectively.
Consider `COC1=C(c2ccc(OC)cc2)C(=O)C=C(c2ccccc2)C1=O`, for which the inhibition entry in the test listed under Homo sapiens [2], in the test listed under Homo sapiens [3] and in the test filed under Homo sapiens [4] was “Dose-dependent effect” each time. For the same compound, the IC50 with A549 amounted to 40.1 µM; in the test on A2780, 3.4 µM; in the test on MCF7 [1] it was 19.9 µM; in the test with NCI/ADR-RES it was 23.5 µM. Moreover, the results for the fold change (FC) in the test filed under Homo sapiens [5] and in the test listed under Homo sapiens [8] were 39.1 and 1.3, respectively. The inhibition result in the test filed under Homo sapiens [6] is “Active”. For the same compound, the result in the test on MCF7 [7] was inactive.
Turning to `O=C1C[C@@](O)(c2ccccc2)[C@H](O)c2oc3ccc(O)cc3c21`, the IC50 in the test on A549, in the test with A2780 and in the test on MCF7 [1] was greater than 40 µM each time.
As to `COc1cc(-c2ccc(O)cc2)c(O)c2oc3ccccc3c12`, the IC50 is greater than 40 µM in the test with A549, 40.1 µM in the test on A2780 and 17.5 µM in the test on MCF7 [1].
For the compound `COc1ccc(CCN(C)CCCC(C#N)(c2ccc(OC)c(OC)c2)C(C)C)cc1OC` (configuration not stated), the inhibition result in the test listed under Homo sapiens [2] and in the test listed under Homo sapiens [3] was “Dose-dependent effect” throughout. The outcome with MCF7 [9] was inactive. In addition, the inhibition entry in the test filed under Homo sapiens [10] is “Active”.
On to `COc1ccc(-c2cc(OC)c(-c3ccccc3O)c(OC)c2OC)cc1`, for which the IC50 in the test on A549, in the test on A2780 and in the test with MCF7 [1] was greater than 40 µM throughout.
For `COC1=C(c2ccccc2O)C(=O)C=C(c2ccc(O)cc2)C1=O`, the IC50 in the test with A549 was greater than 40 µM; with A2780, 8.6 µM; in the test with MCF7 [1], 16.7 µM.
For `COc1ccc(-c2cc(OC)c(-c3ccccc3)c(OC)c2O)cc1`, the IC50 with A549 was 12.5 µM; with A2780 it was greater than 40 µM; in the test on MCF7 [1], 38.5 µM.
On the same counts, the results for `COc1cc(-c2ccccc2)c(O)c2oc3ccc(O)cc3c12` are greater than 40 µM, 25.1 µM and 13.4 µM.
Consider `COc1cc(-c2ccc(O)cc2)c(O)c2oc3cc(O)ccc3c12`, for which the IC50 in the test with A549 came out at 27.8 µM; in the test with A2780 it was 14.9 µM; with MCF7 [1], 11.7 µM.
